Tests used:
[1] = High-throughput metabolic stability assay, rat liver microsomes; type: in vitro ADME; settings: predicted from in vitro metabolic stability
In short: (§1)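 Predicted hepatic metabolic clearance from a high-throughput metabolic stability assay. Systems: pooled human, rat or mouse liver microsomes, or freshly harvested rat hepatocytes. Output is predicted blood clearance (CLb) in L h−1 kg−1.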

[2] = system: freshly harvested rat hepatocytes (rHep); assay: High-throughput metabolic stability assay, rat hepatocytes; type: in vitro ADME; settings: predicted from in vitro metabolic stability
In short: as §1

Hydrolytic stability = type: physicochemical
In short: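 Test compound stirred for 24 hours in buffers: pH 2.0 and pH 4.5 citrate, pH 6.5 and pH 7.4 phosphate-buffered saline, pH 8.0 sodium borate. Hydrolytic stability is expressed as percent test compound recovered at 24 h.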

[3] = Bidirectional Caco2 permeability assay; type: in vitro ADME; settings: human, Caco-2
Caco2 = assay: Bidirectional Caco2 permeability assay; type: in vitro ADME; settings: Caco2, P app B–A/P app A–B
[4] = High-throughput metabolic stability assay, mouse liver microsomes; type: in vitro ADME; settings: predicted from in vitro metabolic stability
In short: as §1

[5] = High-throughput metabolic stability assay, human liver microsomes; type: in vitro ADME; settings: predicted from in vitro metabolic stability
In short: as §1

With `N=S(=O)(c1ccccc1)N1CCCCC1` (stereo not shown) [2 a, 1 ‐(S‐Phenylsulfonimidoyl)piperidine] the “CLb rLMs (predicted blood clearance)” value [1] was 50 mL/min/kg, the “CLb rHep (predicted blood clearance)” value [2] was 60 mL/min/kg and the “Recovered test compound (hydrolytic stability)” value (Hydrolytic stability; all tested pH values (2.0–8.0), 24 hours with stirring) was 100%. It also gave a recovery at 24 h (Hydrolytic stability; citrate buffer, pH 2) of 100%, a recovery at 24 h (Hydrolytic stability; citrate buffer, pH 4.5) of 100% and a recovery at 24 h (Hydrolytic stability; phosphate-buffered saline, pH 6.5) of 100%. For the same compound, the recovery at 24 h (Hydrolytic stability; phosphate-buffered saline, pH 7.4) was 100%, the recovery at 24 h (Hydrolytic stability; sodium borate buffer, pH 8) was 100% and the Papp A→B [3] was 37.8 ×10⁻⁶ cm/s. For the same compound, the efflux ratio [3] was 0.59, the efflux ratio (Caco2) was “no evidence of efflux” and the “CLb mLMs (predicted blood clearance)” value [4] was 18.3 mL/min/kg. The “CLb hLMs (predicted blood clearance)” value [5] was 0.67 mL/min/kg.
